According to ChEMBL document CHEMBL3085664, “Structure-activity relationship of imidazopyridinium analogues as antagonists of neuropeptide s receptor” (J Med Chem, 2013):

How the values were obtained:
[1] = target: T1, Neuropeptide S receptor (Homo sapiens, UniProt Q6W5P4); assay: Antagonist activity at neuropeptide S receptor (unknown origin) expressed in CHO cells assessed as cAMP level after 30 mins by […] assay; format: functional, cell-based
T1 sequence (Q6W5P4 whole entry): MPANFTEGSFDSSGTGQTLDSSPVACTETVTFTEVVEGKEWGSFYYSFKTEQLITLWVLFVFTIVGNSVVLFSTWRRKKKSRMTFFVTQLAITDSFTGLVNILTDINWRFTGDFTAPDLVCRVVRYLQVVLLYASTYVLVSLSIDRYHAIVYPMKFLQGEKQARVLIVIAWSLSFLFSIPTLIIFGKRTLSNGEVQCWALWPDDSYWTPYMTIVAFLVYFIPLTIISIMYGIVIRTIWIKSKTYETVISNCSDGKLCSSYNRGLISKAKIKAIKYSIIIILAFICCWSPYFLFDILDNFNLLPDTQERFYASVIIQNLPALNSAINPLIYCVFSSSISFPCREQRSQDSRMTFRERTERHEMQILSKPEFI
Outline: (§1)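 CHO cells stably expressing NPSR, 1800 cells/well in 1536-well format, seeded overnight at 37°C in medium without Geneticin. Stimulation buffer (PBS, 0.1% BSA, 0.05% Tween-20, 500µM Ro 20-1724, EC80 NPS) was added for 30 min at 37°C. cAMP was read by HTRF (d2-cAMP/cryptate anti-cAMP in lysis buffer, 30 min). IC50 is the mean with SD of two independent experiments, each run in duplicate.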

[2] = target: T1, Neuropeptide S receptor; assay: Antagonist activity at neuropeptide S receptor (unknown origin) expressed in CHO cells assessed as inhibition of NPS-induced calcium mobilization after 10 mins by fluorescence assay; format: functional, cell-based
Outline: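 CHO-NPSR cells, 2000/well in 1536-well plates, incubated overnight, then loaded with no-wash calcium dye for 1 h at 37°C. Compound in DMSO was added for 10 min. Baseline fluorescence was recorded 6 s at 1 Hz, then EC80 NPS in stimulation buffer was added and recording continued 4 min at 1 Hz on a kinetic reader. IC50 is the mean with SD of two independent experiments in duplicate.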

[3] = target: T1, Neuropeptide S receptor; assay: Antagonist activity at neuropeptide S receptor (unknown origin) assessed as intracellular calcium level by cell based assay; format: functional
Outline: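 CHO cells stably expressing NPSR were seeded at 2000 cells/well and incubated overnight at 37 °C, 5% CO2. They were loaded with no-wash calcium dye for 1 h, then preincubated with compound in DMSO for 10 min. Stimulation used NPS at EC80 in PBS/0.1% BSA/0.05% Tween-20 with 500 µM Ro 20-1724. Kinetic fluorescence was read at 1 Hz: 6 s baseline, then 4 min. IC50 is the mean ± SD of two independent experiments, each in duplicate.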

[4] = target: T1, Neuropeptide S receptor; assay: Antagonist activity at neuropeptide S receptor (unknown origin) expressed in CHO cells assessed as inhibition of NPS-induced ERK activation after 20 mins by HTRF assay; format: cell-based
[5] = target: T2, Neuropeptide S receptor (Homo sapiens) (UniProt Q6W5P4); assay: Antagonist activity at neuropeptide S receptor (unknown origin) expressed in CHO cells assessed as inhibition of NPS-induced ERK activation at 50 uM after 20 mins by HTRF assay relative to control; format: cell-based
T2 sequence (whole entry): T1 sequence (Q6W5P4 whole entry)

[6] = Metabolic stability in mouse liver microsomes assessed as compound remaining after 30 mins in presence NADPH; format: ADME, Microsome; conditions: read-out: Stability
Outline: (§2)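 Compound was incubated with mouse liver microsomes, and percent parent remaining was determined at 15, 30 and 60 min. Values are means from a single experiment run in duplicate.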

[7] = Metabolic stability in mouse liver microsomes assessed as compound remaining after 15 mins in absence NADPH; format: ADME, Microsome; conditions: read-out: Stability; outline: as §2
[8] = target: T1, Neuropeptide S receptor; assay: Displacement of [125I]Tyr10-NPS from neuropeptide S receptor (unknown origin)
Outline: (§3)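 Whole CHO cells stably expressing human NPSR at 90–95% confluency in 24-well plates. Cells were incubated with 0.15 nM [125I]Y10-NPS plus increasing compound or unlabeled NPS in DMEM/0.1% BSA, 20°C, 1.5 hr. Nonspecific binding was defined with 1 µM unlabeled human NPS. Cells were washed, lysed in 1 N NaOH and counted by liquid scintillation. IC50 from one experiment in duplicate.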

[9] = Metabolic stability in mouse liver microsomes assessed as compound remaining after 15 mins in presence NADPH; format: ADME, Microsome; conditions: read-out: Stability; outline: as §2
[10] = Metabolic stability in mouse liver microsomes assessed as compound remaining after 30 mins in absence NADPH; format: ADME, Microsome; conditions: read-out: Stability; outline: as §2
[11] = target: T1, Neuropeptide S receptor; assay: Displacement of [125I]Tyr10-NPS from human neuropeptide S receptor expressed in CHO cells after 1.5 hrs by liquid scintillation counting; format: cell-based; outline: as §3
[12] = Metabolic stability in mouse liver microsomes assessed as compound remaining after 60 mins in absence NADPH; format: ADME, Microsome; conditions: read-out: Stability; outline: as §2
[13] = Metabolic stability in mouse liver microsomes assessed as compound remaining after 60 mins in presence NADPH; format: ADME, Microsome; conditions: read-out: Stability; outline: as §2
[14] = target: T1, Neuropeptide S receptor; assay: Antagonist activity at neuropeptide S receptor (unknown origin) assessed as cAMP level by cell based assay; format: functional; outline: as §1

Structure (SMILES) | IC50 ([2]; read-out: IC50) | IC50 ([1]; read-out: IC50) | further results
c1ccc(P(c2ccccc2)c2cnc3ccccn23)cc1 | 35000 nM | – | IC50 ([1]; cho): Not Active
O=C(NCc1ccccc1)N1CCN2C(=O)OC(c3ccccc3)(c3ccccc3)C2C1 (stereo not given) | – | – | IC50 [3]: 26 nM
Cc1c(P(=S)(c2ccccc2)c2ccccc2)n2ccccc2[n+]1CCCc1ccccc1 | < 0.5 nM | 110 nM | –
Cc1c(P(=S)(c2ccccc2)c2ccccc2)n2ccccc2[n+]1C/C=C/c1ccc2ccccc2c1 | 64 nM | 1300 nM | –
Cn1cc(P(=S)(c2ccccc2)c2ccccc2)c2ccccc21 | 7300 nM | – | IC50 ([1]; cho): Not Active
Cc1c(P(=S)(c2ccccc2)c2ccccc2)n2ccccc2[n+]1C/C=C/c1cccc(Cl)c1 | 9.2 nM | 220 nM | –
Cc1c(P(=S)(c2ccccc2)c2ccccc2)n2ccccc2[n+]1CCCCCc1ccccc1 | 13 nM | 710 nM | IC50 [4]: 6.2 nM
Cc1c(P(=S)(c2ccccc2)c2ccccc2)n2ccccc2[n+]1C/C=C/c1cccc(Br)c1 | 23 nM | 670 nM | –
S=P(c1ccccc1)(c1ccccc1)c1cnc2ccccn12 | 4030 nM | 63000 nM | inhibition [5]: < 50%
Cc1c(P(=S)(c2ccccc2)c2ccccc2)n2ccccc2[n+]1C/C=C/c1ccc(Br)cc1 | 5.7 nM | 170 nM | –
CCC(C)(CCN1CCOCC1)N(Cc1cc2ccccc2n(C)c1=O)C(=O)C1CCCCC1 (stereo not given) | 55 nM | 1.2 nM | remaining at 0.5 h [6]: 0%; remaining at 0.25 h [7]: 103%; IC50 [4]: 11 nM; IC50 [8]: 1.3 nM; remaining at 0.25 h [9]: 0%; remaining at 0.5 h [10]: 97%; IC50 [11]: 6.7 nM; remaining at 1 h [12]: 94%; remaining at 1 h [13]: 0%
Cc1ccc(/C=C/C[n+]2c(C)c(P(=S)(c3ccccc3)c3ccccc3)n3ccccc32)cc1 | 9 nM | 330 nM | –
Cc1c(P(=S)(c2ccccc2)c2ccccc2)c2ccccc2n1C | 2800 nM | – | inhibition [5]: < 50%; IC50 ([1]; cho): Not Active
O=P(c1ccccc1)(c1ccccc1)c1cnc2ccccn12 | – | – | IC50 ([2]; cho): Not Active
Cc1c(P(=S)(c2ccccc2)c2ccccc2)n2ccccc2[n+]1CCCCc1ccccc1 | < 0.5 nM | 940 nM | IC50 [4]: 15 nM
Cc1c(P(=S)(c2ccccc2)c2ccccc2)n2ccccc2[n+]1C/C=C/c1ccccc1Cl | 3.4 nM | 94 nM | –

Structure (SMILES) | IC50 ([2]; read-out: IC50) | IC50 ([1]; read-out: IC50) | further results
Cc1nc2ccccn2c1P(=S)(c1ccccc1)c1ccccc1 | 1000 nM | 18000 nM | IC50 [4]: 9.1 nM
C[n+]1cc(C(O)(c2ccccc2)c2ccccc2)n2ccccc21.O=C([O-])C(F)(F)F | – | – | IC50 ([2]; cho): Not Active
Cc1c(P(=S)(c2ccccc2)c2ccccc2)n2ccccc2[n+]1C/C=C/c1ccc(C(F)(F)F)cc1 | 4.5 nM | 400 nM | –
O=C1c2ccccc2C(=O)C1(c1ccccc1)N1CCN(Cc2ccccc2)CC1 | – | – | IC50 [3]: 27 nM
Cc1c(C(O)(c2ccccc2)c2ccccc2)n2ccccc2[n+]1C.O=C([O-])C(F)(F)F | – | – | IC50 ([2]; cho): Not Active
Cc1c(P(=S)(c2ccccc2)c2ccccc2)n2ccccc2[n+]1C/C=C/c1ccc(Cl)cc1 | 2.2 nM | 120 nM | –
C[n+]1cc(P(=S)(c2ccccc2)c2ccccc2)n2ccccc21 | 2500 nM | 39000 nM | inhibition [5]: < 50%
Cc1c(P(=S)(c2ccccc2)c2ccccc2)n2ccccc2[n+]1Cc1ccccc1 | 32 nM | 1300 nM | IC50 [4]: 16 nM
Cc1nc2ccccn2c1C(O)(c1ccccc1)c1ccccc1 | – | – | IC50 ([2]; cho): Not Active
Cc1c(P(=S)(c2ccccc2)c2ccccc2)n2ccccc2[n+]1C/C=C/c1ccc(F)cc1 | 3.4 nM | 71 nM | –
COc1ccc(C2c3c(ccc4ccccc34)OC3N=CN(CCN4CCOCC4)C(=N)C32)cc1OC (stereo not given) | – | – | IC50 [14]: 4900 nM; IC50 [3]: 1400 nM; IC50 [8]: 190 nM
OC(c1ccccc1)(c1ccccc1)c1cnc2ccccn12 | – | – | IC50 ([2]; cho): Not Active
Cc1c(P(=S)(c2ccccc2)c2ccccc2)n2ccccc2[n+]1C/C=C/c1ccc(F)c(Br)c1 | 45 nM | 840 nM | –
COc1cccc(/C=C/C[n+]2c(C)c(P(=S)(c3ccccc3)c3ccccc3)n3ccccc32)c1 | 3.2 nM | 110 nM | –
Cc1nc2ccccn2c1P(=O)(c1ccccc1)c1ccccc1 | 27000 nM | – | IC50 ([1]; cho): Not Active
Cc1c(P(=S)(c2ccccc2)c2ccccc2)n2ccccc2[n+]1CCc1ccccc1 | 73 nM | 2100 nM | IC50 [4]: 16 nM
